≈ marks a conversion by molar mass, not a printed value. Calls of active or inactive are those of the source. The rule behind the calls is not given here.
Key:
Bacillus anthracis [1] = test: Antimicrobial activity against Bacillus anthracis Sterne spores by broth microdilution method; assay type: functional
Bacillus licheniformis = test: Antimicrobial activity against Bacillus licheniformis clinical isolate by broth microdilution method; assay type: functional
Staphylococcus aureus [2] = test: Antimicrobial activity against methicillin-resistant Staphylococcus aureus clinical isolate by broth microdilution method; assay type: functional
Burkholderia mallei = test: Antimicrobial activity against Burkholderia mallei ATCC 23344 by broth microdilution method; assay type: functional
Enterococcus faecalis [3] = test: Antimicrobial activity against Enterococcus faecalis clinical isolate by broth microdilution method; assay type: functional
In short: (§1)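 Broth microdilution. Log-phase cultures (5 × 10^5 CFU/ml) seeded in 96-well plates with compound from 0 to 20 µM or 1% DMSO control. Incubated at 37°C for 16 to 20 h. Growth read as absorbance at 600 nm.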

Bacillus pumilus = test: Antimicrobial activity against Bacillus pumilus clinical isolate by broth microdilution method; assay type: functional; in short: as §1
Bacillus anthracis [4] = test: Protection against Bacillus anthracis Sterne spores induced cell death in mouse J774A1 cells assessed as dead cells at 10 uM by Sytox green dye staining assay relative to untreated control; assay type: functional, J774.A1
Yersinia pestis = test: Antimicrobial activity against Yersinia pestis by broth microdilution method; assay type: functional
Bacillus anthracis [5] = test: Antimicrobial activity against Bacillus anthracis Sterne vegetative cells by broth microdilution method; assay type: functional
Staphylococcus aureus [6] = test: Antimicrobial activity against Staphylococcus aureus ATCC 25923 by broth microdilution method; assay type: functional; in short: as §1
Bacillus subtilis [7] = test: Inhibition of DNA synthesis in Bacillus subtilis BD54 at 5 X MIC by [3H]thymidine incorporation assay; assay type: functional, organism-based
In short: (§2)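 Precursors were [methyl-3H]thymidine (DNA), [5-3H]uridine (RNA), L-[4,5-3H]leucine (protein) and N-acetyl-D-[1-3H]glucosamine (cell wall). Samples taken over time, precipitated with equal volume of ice-cold 20% TCA, filtered on glass fibre, and counted. cpm plotted against time.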

Enterococcus faecium = test: Antimicrobial activity against vancomycin-resistant Enterococcus faecium B42762 by broth microdilution method; assay type: functional
Enterococcus faecalis [8] = test: Antimicrobial activity against Enterococcus faecalis 29212 clinical isolate by broth microdilution method; assay type: functional
[9] = system: Burkholderia thailandensis; test: Antimicrobial activity against Burkholderia thailandensis by broth microdilution method; assay type: functional
Bacillus anthracis [10] = test: Inhibition of spore germination in Bacillus anthracis Sterne spores at MIC after 4 hrs; assay type: functional, organism-based
[11] = system: Mycolicibacterium smegmatis; test: Antimicrobial activity against Mycobacterium smegmatis 700009 by broth microdilution method; assay type: functional; in short: as §1
[12] = system: Burkholderia pseudomallei; test: Antimicrobial activity against Burkholderia pseudomallei DD503 by broth microdilution method; assay type: functional
Escherichia coli = test: Antimicrobial activity against Escherichia coli J53 clinical isolate by broth microdilution method; assay type: functional
Klebsiella pneumoniae = test: Antimicrobial activity against Klebsiella pneumoniae 5657 by broth microdilution method; assay type: functional; in short: as §1
Burkholderia cepacia = test: Antimicrobial activity against Burkholderia cepacia clinical isolate by broth microdilution method; assay type: functional; in short: as §1
Bacillus anthracis [13] = test: Antimicrobial activity against Bacillus anthracis Ames by broth microdilution method in presence of 10% fetal calf serum; assay type: functional
Brevibacillus brevis = test: Antimicrobial activity against Bacillus brevis clinical isolate by broth microdilution method; assay type: functional; in short: as §1
Enterococcus faecalis [14] = test: Antimicrobial activity against vancomycin-resistant Enterococcus faecalis ATCC 51575 by broth microdilution method; assay type: functional
Staphylococcus aureus [15] = test: Antimicrobial activity against Staphylococcus aureus by broth microdilution method; assay type: functional; in short: as §1
[16] = system: Mycolicibacterium smegmatis; test: Antimicrobial activity against Mycobacterium smegmatis 19420 by broth microdilution method; assay type: functional; in short: as §1
Bacillus subtilis [17] = test: Antimicrobial activity against Bacillus subtilis clinical isolate by broth microdilution method; assay type: functional
[18] = system: Mycolicibacterium smegmatis; test: Antimicrobial activity against Mycobacterium smegmatis 35798 by broth microdilution method; assay type: functional; in short: as §1
[19] = Cytotoxicity against human HeLa cells after 3 days by MTS assay in presence of 10% fetal calf serum; assay type: cell-based
Bacillus anthracis [20] = test: microbe, parasite or virus in culture; settings: Ames
HeLa = test: Effect on cell membrane integrity in human HeLa cells assessed as lactate dehydrogenase release at 32 times MIC against Staphylococcus aureus by CytoTox ONE homogenous membrane integrity assay; assay type: cell-based
In short: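 Confluent HeLa cells in DMEM treated for 1 h with a range of compound concentrations, 1% DMSO final. […] LDH activity in the supernatant measured by a membrane-integrity kit.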

Priestia megaterium = test: Antimicrobial activity against Bacillus megaterium clinical isolate by broth microdilution method; assay type: functional
Bacillus anthracis [21] = test: Antimicrobial activity against Bacillus anthracis Vollum clinical isolate by broth microdilution method; assay type: functional
Bacillus subtilis [22] = test: Inhibition of cell wall synthesis in Bacillus subtilis BD54 at 5 X MIC by N-acetyl-D-[1-3H] glucosamine incorporation assay; assay type: functional; in short: as §2
Bacillus anthracis [23] = test: microbe, parasite or virus in culture; settings: Ames; remark: listed apart in the source
Pseudomonas aeruginosa = test: Antimicrobial activity against Pseudomonas aeruginosa PAO1 by broth microdilution method; assay type: functional; in short: as §1
Bacillus anthracis [24] = test: Protection against Bacillus anthracis Sterne spores induced cell death in mouse J774A1 cells assessed as live viable cells at 10 uM by Sytox green dye staining assay relative to untreated control; assay type: functional, J774.A1
Bacillus subtilis [25] = test: Inhibition of RNA synthesis in Bacillus subtilis BD54 at 5 X MIC by [5-3H]uridine incorporation assay; assay type: functional; in short: as §2
Staphylococcus aureus [26] = test: Antimicrobial activity against methicillin-resistant Staphylococcus aureus 1094 by broth microdilution method; assay type: functional
Bacillus anthracis [27] = test: Inhibition of spore outgrowth in Bacillus anthracis Sterne spores assessed as reduction in bacterial CFU count at 0.1 ug/ml after 4 hrs relative to untreated control; assay type: functional, organism-based
Bacillus subtilis [28] = test: Inhibition of protein synthesis in Bacillus subtilis BD54 at 5 X MIC by L-[4,5-3H]leucine incorporation assay; assay type: functional, organism-based; in short: as §2

Compound c1cc2cc(-c3ccc4cc(C5=NCCN5)[nH]c4c3)[nH]c2cc1C1=NCCN1 has an MIC (Bacillus anthracis [1]) of 0.6 µg/mL (≈ 1.63 µM), an MIC (Bacillus licheniformis) of 2.2 µg/mL (≈ 5.97 µM) and an MIC (Staphylococcus aureus [2]) of 2.2 µg/mL (≈ 5.97 µM). For the same compound, the MIC (Burkholderia mallei) was 1.8 µg/mL (≈ 4.89 µM), the MIC (Enterococcus faecalis [3]) was 2.2 µg/mL (≈ 5.97 µM) and the MIC (Bacillus pumilus) was 0.1 µg/mL (≈ 0.271 µM). It also gave an Activity (Bacillus anthracis [4]) of 11%, an MIC (Yersinia pestis) of 7.4 µg/mL (≈ 20.1 µM) and an MIC (Bacillus anthracis [5]) of 1.1 µg/mL (≈ 2.99 µM). For the same compound, the MIC (Staphylococcus aureus [6]) was 0.3 µg/mL (≈ 0.814 µM), the inhibition (Bacillus subtilis [7]) was “Active” and the MIC (Enterococcus faecium) was 0.2 µg/mL (≈ 0.543 µM). The MIC (Enterococcus faecalis [8]) was 0.3 µg/mL (≈ 0.814 µM), the MIC [9] was 18 µg/mL (≈ 48.9 µM) and the inhibition (Bacillus anthracis [10]) was “inactive”. The MIC [11] was 0.3 µg/mL (≈ 0.814 µM), the MIC [12] was 1.8 µg/mL (≈ 4.89 µM) and the MIC (Escherichia coli) was 1.1 µg/mL (≈ 2.99 µM). The MIC (Klebsiella pneumoniae) was 0.4 µg/mL (≈ 1.09 µM), the MIC (Burkholderia cepacia) was 4.4 µg/mL (≈ 11.9 µM) and the MIC (Bacillus anthracis [13]) was 0.3 µg/mL. For the same compound, the MIC (Brevibacillus brevis) was 0.3 µg/mL (≈ 0.814 µM), the MIC (Enterococcus faecalis [14]) was 0.5 µg/mL (≈ 1.36 µM) and the MIC (Staphylococcus aureus [15]) was 1.1 µg/mL (≈ 2.99 µM). For the same compound, the MIC [16] was 0.2 µg/mL (≈ 0.543 µM), the MIC (Bacillus subtilis [17]) was 0.6 µg/mL (≈ 1.63 µM) and the MIC [18] was < 0.1 µg/mL. The CC50 at 72 h [19] was 33 µg/mL, the MBC (Bacillus anthracis [20]) was 0.5 µg/mL (≈ 1.36 µM) and the MIC (Bacillus anthracis [20]) was 0.3 µg/mL (≈ 0.814 µM). The Activity (HeLa) was “Non-toxic”, the MIC (Priestia megaterium) was 0.6 µg/mL (≈ 1.63 µM) and the MBC (Bacillus anthracis [21]) was 1.1 µg/mL (≈ 2.99 µM). The MIC (Bacillus anthracis [21]) was 0.6 µg/mL (≈ 1.63 µM), the “inhibition (INH)” value (Bacillus subtilis [22]) was 40% and the MBC (Bacillus anthracis [23]) was 2.2 µg/mL (≈ 5.97 µM). For the same compound, the MIC (Bacillus anthracis [23]) was 1.1 µg/mL (≈ 2.99 µM), the MIC (Pseudomonas aeruginosa) was 25 µg/mL (≈ 67.9 µM) and the Activity (Bacillus anthracis [24]) was 89%. For the same compound, the “inhibition (INH)” value (Bacillus subtilis [25]) was 40% and the MIC (Staphylococcus aureus [26]) was 0.3 µg/mL (≈ 0.814 µM).

c1cc2cc(-c3ccc4cc(-c5ccc6oc(C7=NCCN7)cc6c5)[nH]c4c3)[nH]c2cc1C1=NCCN1 showed an MIC (Bacillus anthracis [1]) of 0.4 µg/mL (≈ 0.825 µM), an MIC (Bacillus licheniformis) of 1.4 µg/mL (≈ 2.89 µM) and an MIC (Staphylococcus aureus [2]) of 2.8 µg/mL (≈ 5.78 µM). For the same compound, the MIC (Burkholderia mallei) was > 9.7 µg/mL, the MIC (Enterococcus faecalis [3]) was 0.7 µg/mL (≈ 1.44 µM) and the MIC (Bacillus pumilus) was 0.4 µg/mL (≈ 0.825 µM). For the same compound, the Activity (Bacillus anthracis [4]) was 24%, the MIC (Yersinia pestis) was 9.7 µg/mL (≈ 20 µM) and the MIC (Bacillus anthracis [5]) was 0.7 µg/mL (≈ 1.44 µM). The MIC (Staphylococcus aureus [6]) was 0.3 µg/mL (≈ 0.619 µM), the inhibition (Bacillus subtilis [7]) was “Active” and the MIC (Enterococcus faecium) was 0.1 µg/mL (≈ 0.206 µM). For the same compound, the MIC (Enterococcus faecalis [8]) was 0.1 µg/mL (≈ 0.206 µM), the MIC [9] was 2.8 µg/mL (≈ 5.78 µM) and the inhibition (Bacillus anthracis [10]) was “inactive”. The MIC [11] was < 0.1 µg/mL, the MIC [12] was > 9.7 µg/mL and the MIC (Escherichia coli) was 1.4 µg/mL (≈ 2.89 µM). For the same compound, the MIC (Klebsiella pneumoniae) was 16 µg/mL (≈ 33 µM), the MIC (Burkholderia cepacia) was 22 µg/mL (≈ 45.4 µM) and the MIC (Bacillus anthracis [13]) was 1.4 µg/mL. For the same compound, the MIC (Brevibacillus brevis) was 0.2 µg/mL (≈ 0.413 µM), the MIC (Enterococcus faecalis [14]) was 0.1 µg/mL (≈ 0.206 µM) and the MIC (Staphylococcus aureus [15]) was 0.7 µg/mL (≈ 1.44 µM). The MIC [16] was 0.1 µg/mL (≈ 0.206 µM), the MIC (Bacillus subtilis [17]) was 0.4 µg/mL (≈ 0.825 µM) and the MIC [18] was < 0.1 µg/mL. It also gave a CC50 at 72 h [19] of 17 µg/mL, an MBC (Bacillus anthracis [20]) of 1.2 µg/mL (≈ 2.48 µM) and an MIC (Bacillus anthracis [20]) of 0.2 µg/mL (≈ 0.413 µM). For the same compound, the MIC (Priestia megaterium) was 0.4 µg/mL (≈ 0.825 µM), the MBC (Bacillus anthracis [21]) was 0.4 µg/mL (≈ 0.825 µM) and the MIC (Bacillus anthracis [21]) was 0.4 µg/mL (≈ 0.825 µM). For the same compound, the “inhibition (INH)” value (Bacillus subtilis [22]) was 40%, the MBC (Bacillus anthracis [23]) was 2.8 µg/mL (≈ 5.78 µM) and the MIC (Bacillus anthracis [23]) was 1.4 µg/mL (≈ 2.89 µM). For the same compound, the MIC (Pseudomonas aeruginosa) was > 80 µg/mL, the Activity (Bacillus anthracis [24]) was 75% and the “inhibition (INH)” value (Bacillus subtilis [25]) was 40%. For the same compound, the MIC (Staphylococcus aureus [26]) was 0.5 µg/mL (≈ 1.03 µM).

For O=C(O)c1cn(C2CC2)c2cc(N3CCNCC3)c(F)cc2c1=O [CIPROFLOXACIN], the inhibition (Bacillus anthracis [27]) was “Active”, the MIC (Staphylococcus aureus [6]) was 0.3 µg/mL (≈ 0.905 µM) and the inhibition (Bacillus subtilis [7]) was “Active”. The MIC (Enterococcus faecium) was 20 µg/mL (≈ 60.4 µM), the inhibition (Bacillus subtilis [28]) was “Active” and the MIC [11] was 0.4 µg/mL (≈ 1.21 µM). It also gave an MIC (Klebsiella pneumoniae) of 0.2 µg/mL (≈ 0.604 µM), an MIC (Enterococcus faecalis [14]) of 0.6 µg/mL (≈ 1.81 µM) and an MIC [16] of 0.1 µg/mL (≈ 0.302 µM). For the same compound, the MIC [18] was 0.2 µg/mL (≈ 0.604 µM), the inhibition (Bacillus subtilis [22]) was “Active” and the MIC (Pseudomonas aeruginosa) was 0.1 µg/mL (≈ 0.302 µM). For the same compound, the inhibition (Bacillus subtilis [25]) was “Active” and the MIC (Staphylococcus aureus [26]) was 5 µg/mL (≈ 15.1 µM).

From ChEMBL document CHEMBL1687745 (Antimicrob Agents Chemother, 2009)
